# In ChEMBL document CHEMBL1128640, “Thiopyranol[2,3,4-c,d]indoles as inhibitors of 5-lipoxygenase, 5-lipoxygenase-activating protein, and leukotriene C4 synthase” (J Med Chem, 1995):
# Experiments:
# [1] = biological target: T1, Arachidonate 5-lipoxygenase-activating protein (Homo sapiens, UniProt P20292); test: Inhibition of 5-lipoxygenase activating protein using human leukocyte membrane preparations
# T1 sequence (P20292 whole entry): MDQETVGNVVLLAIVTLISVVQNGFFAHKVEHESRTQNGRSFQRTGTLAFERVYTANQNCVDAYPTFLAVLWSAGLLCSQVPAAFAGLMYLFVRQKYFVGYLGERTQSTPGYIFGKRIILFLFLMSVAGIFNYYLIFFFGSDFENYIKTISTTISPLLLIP
# In short: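 Binding assay on human leukocyte membrane preparations, measuring displacement of [¹²⁵I]-L-691,831 by drug. IC50 is the mean of at least two independent determinations unless the value came from a single titration.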
# [2] = biological target: T2, Polyunsaturated fatty acid 5-lipoxygenase (Homo sapiens, UniProt P09917); test: Inhibition of Human 5-lipoxygenase
# T2 sequence (P09917 whole entry): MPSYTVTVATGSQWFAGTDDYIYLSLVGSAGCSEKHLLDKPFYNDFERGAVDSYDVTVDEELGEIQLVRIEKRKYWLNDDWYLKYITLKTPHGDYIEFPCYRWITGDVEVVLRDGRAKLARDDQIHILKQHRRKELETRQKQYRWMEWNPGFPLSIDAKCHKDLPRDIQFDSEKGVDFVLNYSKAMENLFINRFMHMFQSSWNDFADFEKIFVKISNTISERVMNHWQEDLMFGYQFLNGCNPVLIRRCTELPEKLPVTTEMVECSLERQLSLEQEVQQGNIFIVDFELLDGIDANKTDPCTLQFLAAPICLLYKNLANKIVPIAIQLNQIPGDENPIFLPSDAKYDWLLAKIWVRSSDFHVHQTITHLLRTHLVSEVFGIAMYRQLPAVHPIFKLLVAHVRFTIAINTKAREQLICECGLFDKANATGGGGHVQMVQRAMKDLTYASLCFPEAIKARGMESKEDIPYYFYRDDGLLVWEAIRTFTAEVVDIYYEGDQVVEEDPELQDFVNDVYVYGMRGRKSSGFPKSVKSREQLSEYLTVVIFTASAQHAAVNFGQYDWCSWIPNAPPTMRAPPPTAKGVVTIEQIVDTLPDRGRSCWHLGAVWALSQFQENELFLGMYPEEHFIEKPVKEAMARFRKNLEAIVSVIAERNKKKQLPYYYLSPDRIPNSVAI
# In short: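 Enzyme source is the 100000g supernatant (S100) of insect cells overexpressing human 5-LO. Activity followed spectrophotometrically as 5-HPETE production. IC50 is the mean of at least two independent determinations unless the value came from a single titration.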
# [3] = Bioavailability in rat; assay type: ADME, organism-based; conditions: in vivo
# In short: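 Rats dosed with sodium salts, 20 mg/kg po in 1% methocel and 5 mg/kg iv in PEG 200 (n = 2); plasma profiles collected over 0–6 h. Bioavailability calculated as AUC_po/4 × AUC_iv.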
# Rattus norvegicus = test: Compound was tested for the inhibition of dyspnea in hyperreactive rats dosed at 5 mg/kg po; assay type: functional; conditions: for inhibition in vivo at 5 mg/kg: Rattus norvegicus, po
# In short: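 Inbred hyperreactive rats (n = 6) pretreated with methysergide 3 μg/kg iv. Sodium salt given po in 1% or 0.5% methocel 2 h before ovalbumin antigen challenge. Read-out is percent inhibition of dyspnea duration versus litter mate-matched vehicle-treated controls.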
IC50 [2],bioavailability [3],Compound,inhibition in vivo at 5 mg/kg (Rattus norvegicus),other results
55 nM,,CC1Cc2c(OCc3ccccn3)ccc3c2c(c(CSc2ccccc2C(=O)O)n3Cc2ccc(Cl)cc2)S1 (stereo not given),,IC50 [1]: 760 nM
100 nM,,CC1Cc2c(OCc3ccc4ccccc4n3)ccc3c2c(c(COc2ccccc2CC(=O)O)n3Cc2ccc(Cl)cc2)S1 (stereo not given),,IC50 [1]: 32 nM
70 nM,,CC1Cc2c(OCc3ccc4ccccc4n3)ccc3c2c(c(CSc2ccccc2C(=O)O)n3Cc2ccc(Cl)cc2)S1 (stereo not given),,IC50 [1]: 72 nM
130 nM,,CC1Cc2c(OCc3ccc(-c4ccccc4)cn3)ccc3c2c(c(CCOc2ccc(Cl)cc2C(=O)O)n3Cc2ccc(Cl)cc2)S1 (stereo not given),,
30 nM,10%,CC1Cc2c(OCc3ccc(-c4ccccc4)cn3)ccc3c2c(c(CCSc2ccccc2C(=O)O)n3Cc2ccc(Cl)cc2)S1 (stereo not given),,
26 nM,35%,CC1Cc2c(OCc3ccc(-c4ccccc4)cn3)ccc3c2c(c(COc2ccccc2CC(=O)O)n3Cc2ccc(Cl)cc2)S1 (stereo not given),27%,
175 nM,,CC1Cc2c(OCc3cc4ccccc4cn3)ccc3c2c(c(CSc2ccccc2C(=O)O)n3Cc2ccc(Cl)cc2)S1 (stereo not given),,IC50 [1]: 2900 nM
170 nM,,CC1Cc2c(OCc3ccc(-c4ccccc4)cn3)ccc3c2c(c(CCOc2cccc(C(=O)O)c2)n3Cc2ccc(Cl)cc2)S1 (stereo not given),,
60 nM,37%,CC1Cc2c(OCc3ccc(-c4ccccc4)cn3)ccc3c2c(c(CCOc2ccccc2C(=O)O)n3Cc2ccc(Cl)cc2)S1 (stereo not given),42%,
30 nM,< 5%,CC1Cc2c(OCc3ccc(-c4ccccc4)cn3)ccc3c2c(c(CSc2ccccc2C(=O)O)n3Cc2ccc(Cl)cc2)S1 (stereo not given),,
62 nM,,CC1Cc2c(OCc3ccc(-c4ccccc4)cn3)ccc3c2c(c(COCc2ccccc2C(=O)O)n3Cc2ccc(Cl)cc2)S1 (stereo not given),,

# Further lines, the compound ahead of its results:
Compound,IC50 [2],bioavailability [3],inhibition in vivo at 5 mg/kg (Rattus norvegicus),other results
CC1Cc2c(OCc3ccc(-c4ccccc4)cn3)ccc3c2c(c(CCOc2ccccc2CC(=O)O)n3Cc2cccc(Cl)c2)S1 (stereo not given),40 nM,,,
CC1Cc2c(OCc3ccc(-c4ccccc4)cn3)ccc3c2c(c(CCOc2ccccc2CC(=O)O)n3Cc2cccc(F)c2)S1 (stereo not given),23 nM,44%,59%,
CCC(OCCc1c2c3c(c(OCc4ccc(-c5ccccc5)cn4)ccc3n1Cc1ccc(Cl)cc1)CC(C)S2)C(=O)O (stereo not given),,,50%,
CC(C)c1ccc2c(c1)c(SC(C)(C)C)c(CC(C)(C)C(=O)O)n2Cc1ccc(Cl)cc1,> 10 nM,,,
CC1Cc2c(OCc3ccc(-c4ccccc4)cn3)ccc3c2c(c(CCOc2ccccc2CC(=O)O)n3Cc2ccc(F)cc2)S1 (stereo not given),60 nM,4%,36%,
CC1Cc2c(OCc3ccc(-c4ccccc4)cn3)ccc3c2c(c(CCc2ccccc2C(=O)O)n3Cc2ccc(Cl)cc2)S1 (stereo not given),360 nM,,,
COc1ccc(COc2ccc3c4c2CC(C)Sc4c(CSc2ccccc2C(=O)O)n3Cc2ccc(Cl)cc2)nc1 (stereo not given),52 nM,,,IC50 [1]: 370 nM
CC1Cc2c(OCc3ccc(-c4ccccc4)cn3)ccc3c2c(c(CCOc2ccccc2CC(=O)O)n3Cc2ccc(Cl)cc2)S1 (stereo not given),60 nM,15%,47%,
CC1Cc2c(OCc3ccc(-c4ccccc4)cn3)ccc3c2c(c(COc2ccccc2CC(=O)O)n3Cc2cccc(Cl)c2)S1 (stereo in doubt; 14b),18 nM,,74%,F [3]: 11%
CC1Cc2c(OCc3ccc(-c4ccccc4)cn3)ccc3c2c(c(COc2ccccc2CC(=O)O)n3Cc2cccc(Cl)c2)S1 (stereo in doubt; (+)14b),95 nM,,,
CC1Cc2c(OCc3ccc(-c4ccccc4)cn3)ccc3c2c(c(COc2ccccc2CC(=O)O)n3Cc2cccc(Cl)c2)S1 (stereo in doubt; (-)14b),10 nM,,,F [3]: 32%; Inhibition (Rattus norvegicus; 5 mg/kg): 58%
CC(C)(C)Sc1c(CC(C)(C)C(=O)O)n(Cc2ccc(Cl)cc2)c2ccc(OCc3ccc4ccccc4n3)cc12 [QUIFLAPON],> 10000 nM,,,IC50 [1]: 1.6 nM
